Test: Cytotoxicity against human IMR-32 cells assessed as reduction in cell viability measured after 24 hrs by celltiter-glo-based assay
Format: toxicity
In short: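 Human IMR32 neuroblastoma cells were exposed to compound for 24 h. Viability was then read by CellTiter-Glo luminescence.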

Row | Structure (SMILES) | IC50 at 24 h [µM]
1 | O=C(O)CCCN[C@H]1CS(=O)(=O)C[C@@H]1S(=O)(=O)c1ccc(Cl)c(Cl)c1 | > 20
2 | O=C(O)CCCCCN[C@H]1CS(=O)(=O)C[C@@H]1S(=O)(=O)c1ccc(Cl)c(Cl)c1 | > 20
3 | CC(C)CN[C@H]1CS(=O)(=O)C[C@@H]1C(=O)Nc1ccc(Cl)c(Cl)c1 | > 20
